System: HEK-293T
Assay: Multiplex assay against HEK293T
Format: toxicity, cell-based
Conditions: human
How it was run: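 Cells stained live at seeding with Hoechst33342, BioTracker Green Microtubule Cytoskeleton Dye, MitoTracker Red and Annexin V Alexa Fluor 680 were imaged on a CQ1 microscope at 37°C and 5% CO2 after compound addition. Their classification by CellPathfinder machine-learning gating ran from Hoechst high-intensity objects versus normal cells, to healthy, pyknosed or fragmented nuclei among normal cells, to mitotic or apoptotic among pyknosed cells. Tubulin, mitochondrial-mass and membrane-permeability phenotypes are per cents of healthy-nucleus cells.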

[1] = 12 h, 1 µM, compound concentration 1 uM, replicate 1
[2] = 12 h, 1 µM, compound concentration 1 uM, replicate 2
[3] = 12 h, 10 µM, compound concentration 10 uM, replicate 1
[4] = 12 h, 10 µM, compound concentration 10 uM, replicate 2
[5] = 24 h, 1 µM, compound concentration 1 uM, replicate 1
[6] = 24 h, 1 µM, compound concentration 1 uM, replicate 2
[7] = 24 h, 10 µM, compound concentration 10 uM, replicate 1
[8] = 24 h, 10 µM, compound concentration 10 uM, replicate 2
[9] = 48 h, 1 µM, compound concentration 1 uM, replicate 1
[10] = 48 h, 1 µM, compound concentration 1 uM, replicate 2
[11] = 48 h, 10 µM, compound concentration 10 uM, replicate 1
[12] = 48 h, 10 µM, compound concentration 10 uM, replicate 2

## CCCC(CCC)C(=O)O [VALPROIC ACID]
[1]
  Population Apoptotic (%): 39%
  Population Fragmented Nuclei (%): 6%
  Population Healthy Nuclei (%): 81%
  Population Hoechst High Intensity Objects (%): 6%
  Population Membrane Permeable-Phenotype (%): 0%
  Population Mitochondria Different-Phenotype (%): 29%
  Population Mitotic Cells (%): 60%
  Population Normal (%): 93%
  Population Pyknosed Nuclei (%): 12%
  Population Tubulin-Different-Phenotype (%): 20%
  Total Cell Count: 513
[2]
  Population Apoptotic (%): 28%
  Population Fragmented Nuclei (%): 5%
  Population Healthy Nuclei (%): 79%
  Population Hoechst High Intensity Objects (%): 5%
  Population Mitochondria Different-Phenotype (%): 46%
  Population Mitotic Cells (%): 71%
  Population Normal (%): 94%
  Population Pyknosed Nuclei (%): 15%
  Population Tubulin-Different-Phenotype (%): 16%
  Total Cell Count: 367
[3]
  Population Apoptotic (%): 34%
  Population Fragmented Nuclei (%): 6%
  Population Healthy Nuclei (%): 82%
  Population Hoechst High Intensity Objects (%): 6%
  Population Membrane Permeable-Phenotype (%): 0%
  Population Mitochondria Different-Phenotype (%): 40%
  Population Mitotic Cells (%): 66%
  Population Normal (%): 93%
  Population Pyknosed Nuclei (%): 11%
  Population Tubulin-Different-Phenotype (%): 26%
  Total Cell Count: 455
[4]
  Population Apoptotic (%): 44%
  Population Fragmented Nuclei (%): 7%
  Population Healthy Nuclei (%): 81%
  Population Mitochondria Different-Phenotype (%): 49%
  Population Mitotic Cells (%): 55%
  Population Tubulin-Different-Phenotype (%): 20%
  Total Cell Count: 446
[5]
  Population Apoptotic (%): 28%
  Population Fragmented Nuclei (%): 8%
  Population Healthy Nuclei (%): 78%
  Population Hoechst High Intensity Objects (%): 4%
  Population Membrane Permeable-Phenotype (%): 1%
  Population Mitochondria Different-Phenotype (%): 22%
  Population Mitotic Cells (%): 71%
  Population Normal (%): 95%
  Population Pyknosed Nuclei (%): 12%
  Population Tubulin-Different-Phenotype (%): 16%
  Total Cell Count: 663
[6]
  Population Apoptotic (%): 45%
  Population Fragmented Nuclei (%): 6%
  Population Healthy Nuclei (%): 83%
  Population Membrane Permeable-Phenotype (%): 0%
  Population Mitochondria Different-Phenotype (%): 26%
  Population Mitotic Cells (%): 54%
  Population Pyknosed Nuclei (%): 9%
  Population Tubulin-Different-Phenotype (%): 10%
  Total Cell Count: 469
[7]
  Population Apoptotic (%): 28%
  Population Fragmented Nuclei (%): 9%
  Population Healthy Nuclei (%): 81%
  Population Hoechst High Intensity Objects (%): 4%
  Population Membrane Permeable-Phenotype (%): 0%
  Population Mitochondria Different-Phenotype (%): 16%
  Population Mitotic Cells (%): 71%
  Population Normal (%): 95%
  Population Pyknosed Nuclei (%): 9%
  Population Tubulin-Different-Phenotype (%): 15%
  Total Cell Count: 649
[8]
  Population Apoptotic (%): 23%
  Population Fragmented Nuclei (%): 8%
  Population Healthy Nuclei (%): 86%
  Population Hoechst High Intensity Objects (%): 3%
  Population Mitochondria Different-Phenotype (%): 30%
  Population Mitotic Cells (%): 76%
  Population Normal (%): 96%
  Population Pyknosed Nuclei (%): 5%
  Population Tubulin-Different-Phenotype (%): 11%
  Total Cell Count: 593
[9]
  Population Apoptotic (%): 19%
  Population Fragmented Nuclei (%): 14%
  Population Healthy Nuclei (%): 78%
  Population Hoechst High Intensity Objects (%): 2%
  Population Membrane Permeable-Phenotype (%): 3%
  Population Mitochondria Different-Phenotype (%): 11%
  Population Mitotic Cells (%): 80%
  Population Normal (%): 97%
  Population Pyknosed Nuclei (%): 6%
  Population Tubulin-Different-Phenotype (%): 9%
  Total Cell Count: 1112
[10]
  Population Apoptotic (%): 36%
  Population Fragmented Nuclei (%): 10%
  Population Healthy Nuclei (%): 81%
  Population Hoechst High Intensity Objects (%): 3%
  Population Membrane Permeable-Phenotype (%): 1%
  Population Mitochondria Different-Phenotype (%): 17%
  Population Mitotic Cells (%): 63%
  Population Normal (%): 96%
  Population Pyknosed Nuclei (%): 8%
  Population Tubulin-Different-Phenotype (%): 10%
  Total Cell Count: 700
[11]
  Population Apoptotic (%): 21%
  Population Fragmented Nuclei (%): 15%
  Population Healthy Nuclei (%): 79%
  Population Hoechst High Intensity Objects (%): 3%
  Population Membrane Permeable-Phenotype (%): 1%
  Population Mitochondria Different-Phenotype (%): 11%
  Population Mitotic Cells (%): 78%
  Population Normal (%): 96%
  Population Pyknosed Nuclei (%): 5%
  Population Tubulin-Different-Phenotype (%): 9%
  Total Cell Count: 1088
[12]
  Population Apoptotic (%): 27%
  Population Fragmented Nuclei (%): 13%
  Population Healthy Nuclei (%): 82%
  Population Hoechst High Intensity Objects (%): 1%
  Population Membrane Permeable-Phenotype (%): 2%
  Population Mitochondria Different-Phenotype (%): 12%
  Population Mitotic Cells (%): 72%
  Population Normal (%): 98%
  Population Pyknosed Nuclei (%): 4%
  Population Tubulin-Different-Phenotype (%): 6%
  Total Cell Count: 947

From ChEMBL document CHEMBL5058577, “EUbOPEN Chemogenomics Library 2 (Multiplex)” (2022)
